# Data taken from publication PMC4011022 (Molecular cell, 2014).
# Where two headings read alike, the source gives them in different places.
# Columns and labels:
# [1] = biological target: T1, CK2α (casein kinase-2 catalytic subunit) (Homo sapiens, UniProt P68400); experiment: competition of [3H]IP6 radioligand binding to purified recombinant GST-CK2α
# [2] = biological target: T1, CK2α (casein kinase-2 catalytic subunit); format: binding
# In short: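 GST-tagged CK2α was expressed in E. coli and purified. Twenty μg, held on glutathione beads, was incubated overnight at 4 °C with [3H]IP6 (10–20 Ci/mmol) in 40 mM Tris pH 8.0, 150 mM NaCl, 1 mM MgCl2, 4% glycerol and 0.1% Triton. Unlabeled IP6 was added over a concentration series as competitor. Controls were buffer or GST alone. Data are mean ± SE of at least three independent experiments.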
# T1 sequence (P68400 whole entry): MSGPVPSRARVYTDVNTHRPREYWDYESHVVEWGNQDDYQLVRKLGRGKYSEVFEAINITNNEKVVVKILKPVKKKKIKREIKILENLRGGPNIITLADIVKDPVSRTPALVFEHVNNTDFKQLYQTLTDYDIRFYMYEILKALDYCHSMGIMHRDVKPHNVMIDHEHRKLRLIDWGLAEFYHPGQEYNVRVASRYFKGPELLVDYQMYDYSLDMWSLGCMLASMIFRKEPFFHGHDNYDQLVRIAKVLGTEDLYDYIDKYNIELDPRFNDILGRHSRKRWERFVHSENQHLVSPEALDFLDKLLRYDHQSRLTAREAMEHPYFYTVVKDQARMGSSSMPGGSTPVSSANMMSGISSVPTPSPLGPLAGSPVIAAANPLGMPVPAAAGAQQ
IC50 [1],IC50 [2],Compound
~0.4 µM,,O=P(O)(O)O[C@H]1[C@@H](OP(=O)(O)O)[C@H](OP(=O)(O)O)[C@@H](OP(=O)(O)OP(=O)(O)O)[C@H](OP(=O)(O)O)[C@H]1OP(=O)(O)O [IP7]
,14 µM,O=P(O)(O)O[C@H]1[C@H](OP(=O)(O)O)[C@@H](OP(=O)(O)O)[C@H](OP(=O)(O)O)[C@@H](OP(=O)(O)O)[C@H]1OP(=O)(O)O [IP6]
